Reference: ChEMBL document CHEMBL1153750, “ent-kaurane and ent-pimarane diterpenoids from Siegesbeckia pubescens” (J Nat Prod, 2010)
Converted amounts (≈) assume the structure as drawn.

Assays:
Format in all cases: functional, cell-based
[1] = Cytotoxicity against rat HSC-T6 cells after 44 hrs by MTT assay
In short: (§1)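 Exponential-phase cells seeded at 5 × 10⁴ per well and preincubated 24 h at 37 °C, 5% CO₂. Test agent added in triplicate at final 10, 50 and 100 μg/mL, incubated 44 h at 37 °C. MTT then added for 4 h at 37 °C, absorbance read at 490 nm. IC50 derived from percentage inhibition by linear regression.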

HeLa = assay: Cytotoxicity against human HeLa cells after 44 hrs by MTT assay; in short: as §1
B16 = assay: Cytotoxicity against mouse B16 cells after 44 hrs by MTT assay; in short: as §1
[2] = Rattus norvegicus, HSC-T6, 44 h, read-out: IC50
[3] = Homo sapiens, HeLa, 44 h, read-out: IC50
[4] = Mus musculus, B16, 44 h, read-out: IC50

Row | SMILES | IC50 [1, 2] | IC50 (HeLa; [3]) | IC50 (B16; [4]) | IC50 ([1]; hsc-t6) | IC50 (B16; b16) | IC50 (HeLa; hela)
1 | CC(=O)OC[C@@]1(C(=O)O)CCC[C@@]2(C)[C@@H]3CC[C@H]4C[C@@]3(CC[C@H]12)C[C@H]4COC(=O)C(C)C | 24.6 mg/L (≈ 54.8 µM) | 24.6 mg/L (≈ 54.8 µM) | 22.8 mg/L (≈ 50.8 µM) |  |  | 
2 | CC1(C)OC[C@@H]([C@]2(C)C=C3CC[C@@H]4C(C)(C)[C@H](O)CC[C@@]4(C)C3CC2)O1 (stereo partly drawn) | 12.6 mg/L (≈ 34.8 µM) | 11.7 mg/L (≈ 32.3 µM) | 7.8 mg/L (≈ 21.5 µM) |  |  | 
3 | C[C@@]12CCC[C@@](C)(C(=O)O)[C@H]1CC[C@@]13C[C@H](CC[C@H]12)[C@@](O)(CO)C3 | > 100 mg/L | > 100 mg/L | > 100 mg/L |  |  | 
4 | CC1(C)[C@H](O)CC[C@@]2(C)[C@@H]3CC[C@](C)([C@@H](O)CO)C=C3CC[C@H]12 [DARUTIGENOL] |  | > 100 mg/L |  | Not Active | Not Active | 
5 | C[C@@]1(CO)C[C@@H](O)C[C@@]2(C)[C@@H]3CC[C@](C)([C@@H](O)CO)C=C3CC[C@H]12 [KIRENOL] | > 100 mg/L |  | > 100 mg/L |  |  | Not Active
6 | CC(=O)O[C@H]1C(=O)[C@@]2(C)[C@H]([C@H](OC(=O)c3ccccc3)[C@]3(O)C[C@H](OC(=O)[C@H](O)[C@@H](NC(=O)c4ccccc4)c4ccccc4)C(C)=C1C3(C)C)[C@]1(OC(C)=O)CO[C@@H]1C[C@@H]2O [PACLITAXEL] | 0.75 mg/L (≈ 0.878 µM) | 0.61 mg/L (≈ 0.714 µM) | 0.63 mg/L (≈ 0.738 µM) |  |  | 
